Calls of active or inactive are those of the source.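 Rule for the calls: active = fitted curve reaches 10% of the positive control caspase activation at or below the top valid tested dose; inactive = signal shifts the opposite way, plus the rest.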
tested on: MEWO unprimed cells, caspase-Glo luminescence, 3 h; assay: apoptosis induction in MEWO without priming – cell-based, human MEWO, caspase luminescence, dry powder, set 3, counter-screen for Bcl2-A1 inhibitor project, dose response (AID 504346); conditions: not given
Procedure, shortened: (§1)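 Assay system: Unprimed human MEWO cells engineered to express A1 | Amount: 2500 cells per well | Compound: Pin-transferred compound | Measured by: CaspaseGlo luminescence | Buffer or medium: RPMI-1640 growth medium with 10% FBS | Read-out: Caspase activation level per well | Incubation: 3 h compound at 37 °C, 1 h detection reagent at room temperature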

Row | SMILES | AC10
1 | Cn1c(=O)c([N+](=O)[O-])c(S(C)(=O)=O)c2ccccc21 | > 35 µM (inactive)
2 | O=c1[nH]c2ccccc2c(Cl)c1[N+](=O)[O-] | > 35 µM (inactive)
3 | COCCn1c(=O)c([N+](=O)[O-])c(Cl)c2ccccc21 | > 35 µM (inactive)
4 | CC1(C)CCC(c2ccc(Cl)cc2)=C(CN2CCN(c3ccc(C(=O)NS(=O)(=O)c4ccc(N[C@H](CCN5CCOCC5)CSc5ccccc5)c(S(=O)(=O)C(F)(F)F)c4)cc3)CC2)C1 | 3.09 µM
5 | O=c1c([N+](=O)[O-])c(Cl)c2ccccc2n1Cc1ccccc1 | 33.6 µM

tested on: not listed separately; assay: as above; conditions: MEWO unprimed cells, caspase-Glo luminescence, 3 h; at 35 µM (top of the series)
Procedure, shortened: as §1

Row | SMILES | caspase activation
6 | COc1ccc(CCNc2nc(N3CCOCC3)nc(N3CCOCC3)n2)cc1OC | 0.746% (inactive)
7 | Cn1c(=O)c([N+](=O)[O-])c(Cl)c2ccccc21 | 8.42% (inactive)
8 | COc1ccc(CCNc2nc(N3CCCC3)nc(N3CCCC3)n2)cc1OC | 0.039% (inactive)
9 | Cn1c(=O)c([N+](=O)[O-])c(Sc2ccccn2)c2ccccc21 | 3.69% (inactive)
10 | COc1ccc(N2CCN(c3nc(NCCc4ccc(OC)c(OC)c4)nc(N4CCOCC4)n3)CC2)cc1 | -0.115% (inactive)
11 | CCn1c(=O)c(Sc2ccc(C)cc2)c(Sc2ccc(C)cc2)c2ccccc21 | 1.36% (inactive)
12 | C/C(=N\Nc1nc(N2CCCCC2)nc(N2CCCCC2)n1)c1ccc(F)cc1 | -0.441% (inactive)
13 | COc1c([N+](=O)[O-])c(=O)n(C)c2ccccc12 | -0.158% (inactive)
14 | COc1nc2ccccc2c(Sc2ccc(C)cc2)c1[N+](=O)[O-] | 0.891% (inactive)
15 | Cc1ccc(Sc2c([N+](=O)[O-])c(=O)n(C)c3ccccc23)cc1 | 1.27% (inactive)
16 | Cn1c(=O)c(Sc2ccccn2)c(Sc2ccccn2)c2ccccc21 | -0.272% (inactive)
17 | O=c1[nH]c2ccccc2c(O)c1[N+](=O)[O-] | -0.15% (inactive)
18 | Cc1ccc(Sc2c([N+](=O)[O-])c(=O)n(Cc3ccccc3)c3ccccc23)cc1 | 0.173% (inactive)
19 | Cc1ccc(Sc2c(Sc3ccc(C)cc3)c3ccccc3n(C)c2=O)cc1 | 0.838% (inactive)
20 | CCn1c(=O)c([N+](=O)[O-])c(Sc2ccc(C)cc2)c2ccccc21 | 2.11% (inactive)
21 | O=C(COc1ccc(Cl)cc1Cl)NNc1nc(N2CCOCC2)nc(N2CCOCC2)n1 | -0.692% (inactive)
22 | Cc1ccc(Sc2c(Sc3ccc(C)cc3)c3ccccc3n(Cc3ccccc3)c2=O)cc1 | 0.136% (inactive)
23 | COc1nc2ccccc2c(Cl)c1[N+](=O)[O-] | 0.103% (inactive)
24 | COCCn1c(=O)c([N+](=O)[O-])c(Sc2ccc(C)cc2)c2ccccc21 | 1.99% (inactive)
25 | Cc1ccc(S(=O)(=O)c2c([N+](=O)[O-])c(=O)n(C)c3ccccc23)cc1 | 2.24% (inactive)
26 | COCCn1c(=O)c(Sc2ccc(C)cc2)c(Sc2ccc(C)cc2)c2ccccc21 | 1.05% (inactive)
27 | CCn1c(=O)c([N+](=O)[O-])c(Cl)c2ccccc21 | 5.44% (inactive)
